Source: PubChem
Hits are enriched below; roughly 4.8% of the tested compounds scored in any of these assays.
HSF1 activator: increases HSF-1 driven luciferase reporter signal | NIH3T3-HGL HSF-1 luciferase reporter, MG132, 8 h; 100% = twice DMSO control signal | activation, % at 9 µM | hit rate 1.7% among 300,000;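 active = mean replicate activation of at least 50% with a set share of replicates each reaching 50%; inconclusive = only one of those two conditions met; inactive = mean below 50% and too few replicates reaching it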;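 also: 0% = median of the neutral control wells and 100% = twice that signal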
T cruzi repl: T. cruzi replication inhibition; inhibition, % (concentration not given with the values); AID 1885; T. cruzi beta-gal in NIH3T3, luminescence, 90 h; hit rate 1.4% among 300,000;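 active = mean inhibition across valid replicates above about 55%, limit read from the data; inconclusive = mean below that limit but half or more replicates reach it; inactive = mean below it, under half of replicates reach it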;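 also: signal also drops with host cell toxicity which is not excluded here; 0% = plate median of DMSO wells and 100% = zero luminescence signal; higher percent means less beta-gal luminescence so fewer parasites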
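Material: NIH/3T3 host cells with β-galactosidase reporter T. cruzi; Input: 5,000 host fibroblasts per well; Medium: DMEM, 2% fetal bovine serum; Compound: 50 nL DMSO compound solution per well; Schedule: 3 h host attachment, then at least 90 h co-culture; Detection: luminescent β-galactosidase signal after 60 min lysis.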
Jurkat NFkB inh: lowers PMA/ionomycin-induced NF-kB signal in Jurkat cells; hit rate 0.53% among 330,000; inhibition, % at 4 µM; PMA/ionomycin-induced NF-kB luciferase reporter, luminescence; in the data active = inhibition above about 50%
GPR7 antagonist: antagonists of human GPR7 (neuropeptides B/W receptor 1) | GPR7-expressing cells, fluorescence antagonist assay | AID 1861 | inhibition, % at 4.4 µM | hit rate 1.1% among 290,000; in the data active = inhibition above about 16%, passing the limit was not always enough;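 also: cells stimulated with the agonist NPW; 0% = agonist with vehicle and 100% = vehicle without agonist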
Target sequence (P48145 whole entry, looked up): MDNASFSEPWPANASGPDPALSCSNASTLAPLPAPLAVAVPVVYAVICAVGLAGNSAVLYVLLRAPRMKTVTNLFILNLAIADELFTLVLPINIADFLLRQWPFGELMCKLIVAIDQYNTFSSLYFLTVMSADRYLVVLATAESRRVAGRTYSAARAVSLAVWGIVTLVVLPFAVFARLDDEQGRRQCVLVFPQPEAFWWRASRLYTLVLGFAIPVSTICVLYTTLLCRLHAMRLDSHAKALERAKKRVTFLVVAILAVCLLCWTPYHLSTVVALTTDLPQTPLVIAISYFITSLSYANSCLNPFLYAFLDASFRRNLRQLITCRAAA
HSF1 inhib: HSF1 inhibition; NIH3T3-HGL HSE-luciferase, MG132-induced, luminescence 8 h; stronger effect = lower value; activity change, negative = inhibition, % at 7.5 µM (by protocol); hit rate 0.77% among 300,000;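 active = more than half of replicate wells show activity change below -50%, luminescence cut by over half; inconclusive = some wells, but at most half, below -50%; inactive = no replicate well below -50%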;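 also: luciferase reports HSF-1 transcriptional activity via heat shock element; 0% = median of DMSO wells and -100% = zero luminescence signal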
697 NFkB inh: lowers PMA/ionomycin-induced NF-kB signal in 697 B cells; inhibition, % at 4 µM; hit rate 0.33% among 330,000; 697 B-cell NF-kB luciferase reporter, 16 h; AID 435022; in the data active = inhibition above about 35%
An asterisk follows results filed as active; ? = inconclusive; . = no result shown.

SMILES | HSF1 activator | T cruzi repl | Jurkat NFkB inh | GPR7 antagonist | HSF1 inhib | 697 NFkB inh
Cc1ccc(C(=O)/C=C/Nc2cccc([N+](=O)[O-])c2)o1 | 59* | 16 | . | 0 | 22 | .
CN(CCc1ccccn1)Cc1ccc(Cl)cc1Cl | 27 | 44 | -20 | -13 | 6 | -9
Cc1ccccc1OCC(=O)OCC(=O)c1c[nH]c2ccccc12 | . | . | 5 | . | . | 12
CCN(CC)c1ccc([N+](=O)[O-])cc1C(=O)N1CCOCC1 | 55* | 7 | -15 | -3 | 8 | -5
CC1(C)CC(=O)C=C(NC2CCCCCC2)C1 | 32 | 17 | 1 | 15* | 5 | 26
CCc1ccccc1NC(=O)CC(c1ccc(OC)cc1)n1cccc1 (stereo not drawn) | 81* | 2 | 5 | 16 | 30 | 19
O=C(NNC(=O)c1cccs1)c1ccc(Cl)nc1 | -9 | -1 | 10 | . | -5 | 1
CCOc1ccc(NC(=O)CN(C)C(=O)c2c(-c3ccccc3)noc2C)cc1OCC | . | . | -5 | . | . | -2
c1ccc(-c2cn(-c3ccccc3)c3[n+]2CCCS3)cc1 | 3 | 27 | 8 | -5 | -6 | -20
c1ccc2c(c1)nnn1c3ccccc3nc21 | 62* | 10 | -128 | 8 | 29 | -230
Cc1ccc(OCC(=O)OCC(=O)NC2CC2)cc1C | . | . | -7 | . | . | -15
COc1ccc(-n2c(=S)[nH]c3cc(C(=O)Nc4ccccc4OC)ccc3c2=O)cc1 | 3 | -19 | 14 | -3 | -1 | -17
NS(=O)(=O)c1ccc(Oc2ccc(S(N)(=O)=O)cc2)cc1 | 2 | -6 | -15 | 8 | 5 | -10
COc1ccc(NC(=O)CN(C2CCCCC2)S(C)(=O)=O)cc1OC | 21 | -7 | -3 | 7 | -7 | -26
Cc1ccc(CN2C3CCCC2CC(NC(=O)c2ccc(F)cc2)C3)cc1 (stereo not drawn) | 8 | 34 | -1 | -6 | 8 | -7
CS(=O)(=O)N1CC2CCCN2c2ccc(C(F)(F)F)cc21 (stereo not drawn) | 6 | 6 | 13 | 0 | 0 | 7
c1ccc(-c2noc(CN3CCCC(OCc4ccccn4)C3)n2)cc1 (stereo not drawn) | -4 | -2 | 6 | -3 | -8 | 4
Cc1cccc(N2CCN(S(=O)(=O)c3c(C)[nH]c(C)c3C(=O)N3CCCC3)CC2C)c1 (stereo not drawn) | 55* | 3 | -1 | -21 | 17 | -6
COc1cccc(=O)c2c(C)oc(C)c12 | . | . | -18 | 19* | . | -10
O=c1c2ccccc2cnn1-c1nc2ccccc2[nH]1 | -85 | -12 | . | -6 | -83* | .
Cc1cc(C)c(OCCOCCN(C)C)c(Br)c1 | -10 | 42 | -9 | -1 | 0 | -22
Cc1ccc(OCC(=O)Nc2ccc(N3CCN(S(C)(=O)=O)CC3)cc2)cc1C | 61* | -14 | 8 | 4 | 35 | 14
COC1=C(Nc2ccc(O)cc2)C(=O)c2ccccc2C1=O | 34 | -27 | 30 | 1 | 12 | -77
COc1ccc(/C=C/C(=O)c2cccc(-n3cnnn3)c2)cc1O | 57* | -10 | -16 | 13 | 27 | 2
COCCNC(=O)CCC1CCN(Cc2ccc(-c3ccccc3)cc2)CC1 | -5 | 58* | 18 | -6 | 1 | 3
SMILES | HSF1 activator | T cruzi repl | Jurkat NFkB inh | GPR7 antagonist | HSF1 inhib | 697 NFkB inh
COc1ccc(/C=N/Nc2cc(N3CCCC3)nc(N3CCCC3)n2)cc1 | -31 | 67* | 31 | 4 | -20 | -32
CCn1c(CNc2ccc(Cl)cc2)nnc1SCc1ccc(C)cc1 | -11 | 11 | 4 | 11 | -1 | 10
O=C(CCCN1C(=O)c2cccc3cccc(c23)C1=O)Nc1ccon1 | 113* | 3 | -1 | -4 | 49 | 12
Cc1ccccc1N=Nc1ccc(O)c2ncccc12 | 89* | 42 | . | -2 | 66 | .
CCN(CC)c1ccc(C(=O)NNC(=O)CCl)cc1 | -2 | -9 | -8 | 7 | -2 | 5
O=C(C1=C(c2ccccc2)C(=O)c2ccccc2C1=O)c1ccccc1 | 82* | 50 | . | -19 | 55 | .
O=C(NCCS(=O)(=O)N1CCN(c2ccccc2)CC1)C1CC1 | 17 | -10 | 7 | . | -2 | -7
CCN(CCNC(=O)CN1CCN(Cc2ccc(Cl)cc2)C1=O)c1ccccc1 | 70* | . | -18 | 0 | 49 | -12
CC(Oc1ccc(Cl)cc1Cl)c1nc(-c2ccccn2)no1 (stereo not drawn) | 76* | 14 | -41 | -13 | 53 | -42
Cc1ccc(Nc2nc(-c3ccccc3)c(CC(=O)O)s2)cc1 | 63* | 26 | -73 | -9 | 36 | -61
COc1ccc(CC(=O)NNS(=O)(=O)c2ccc(F)cc2)cc1OC | -4 | -3 | 3 | 7 | -6 | 4
CC1CC/C(=C\c2ccc3c(c2)OCO3)C(=O)/C1=C/c1ccc2c(c1)OCO2 (stereo not drawn) | 87* | 29 | -17 | 3 | 40 | -53
CCN1CCN(CC(=O)Nc2ccc(S(=O)(=O)N3C(C)CCCC3C)cc2)CC1 (stereo not drawn) | 12 | 58* | -37 | 22 | -5 | -31
COc1ccc(NC(=O)c2cc(S(=O)(=O)N3CCCCC3)c[nH]2)cc1 | -4 | -11 | 4 | -11 | -3 | -7
CC(C)CCNC(=O)c1ccc2c(SCC(=O)O)c3c(nc2c1)CCC3 | -89 | 1 | -5 | -5 | -86* | 9
CCOC(=O)CS(=O)(=O)c1nc(-c2ccc(F)cc2)cc(C(F)(F)F)n1 | 88* | -77 | 9 | -3 | 59 | -4
COc1cc(Cl)ccc1OCc1cc(C(=O)NCc2cc(C(C)C)no2)no1 | 29 | -3 | -84 | -8 | 4 | -111
Cc1nn2c(CN(C(=O)COc3ccccc3)c3ccccc3)nnc2c2ccccc12 | 1 | 11 | -1 | -12 | -9 | 1
CNCc1c(OCc2ccccc2F)ccc2ccccc12 | -76 | 16 | 32 | 21 | -71* | 8
CC1=C(C(=O)Nc2ccc([N+](=O)[O-])cc2)C(c2cccc(C(F)(F)F)c2)NC(=S)N1c1ccccc1 (stereo not drawn) | 10 | 57* | 0 | -7 | 3 | -12
COc1ccc(NC(=O)c2nn(C)c(=O)c3ccccc23)cc1S(=O)(=O)Nc1ccccc1Cl | 65* | 28 | 12 | -12 | 47 | 15
COC(=O)c1ccc(CO/N=C(\NC(C)=O)c2nonc2NC(C)=O)cc1 | -19 | -2 | -1 | 7 | 5 | 1
